From article PMC11522000 (Nature Microbiology, 2024)
“And” between values parts separate entries of the source, which are not always exact repeats. Equal entries are not always repeated. Where two headings read alike, the source gives them in different places.

Legend:
CpPI(4)K::Y705A:Y907A = assay: PI; format: biochemical, C. parvum
Method in brief: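 Enzyme was pre-incubated with compound for 5 min at room temperature. The reaction was started with substrate mix at twice final strength (PI, ATP, Tris-HCl pH 7.5, DTT, 0.05% Triton X-100, MnCl2) and run 50 min at room temperature. ADP was measured by ADP-Glo luminescence. IC50s came from in-plate duplicate 10-point 3-fold dilutions, with DMSO and reference-inhibitor controls. The C. parvum enzymes (wild type and mutants) were full-length proteins expressed from baculovirus in Sf21 cells.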

C. hominis = assay: Cytopathic effect; format: cell-based, Cryptosporidium hominis; settings: HCT-8, 48 h, read-out: Ch CPE EC50
Method in brief: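 HCT-8 cells were grown at 37 °C, 5% CO2 in RPMI-1640 with 10% heat-inactivated FBS. Oocysts were excysted in 10 mM HCl/HBSS for 10 min at 37 °C, then in 2 mM sodium taurocholate in L-15/UltraCULTURE medium for 5 min. Infected cells were seeded onto pre-spotted compound (10-point, 3-fold dilution; DMSO and reference-inhibitor controls) and incubated 48 h. Cells were then lysed for a viability read-out, and concentration-response curves were fitted.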

CYP3A4 = CYP3A4 (Homo sapiens, UniProt P08684); assay: CYP450 reversible inhibition; format: in vitro ADME
Chain of CYP3A4 (P08684 whole entry): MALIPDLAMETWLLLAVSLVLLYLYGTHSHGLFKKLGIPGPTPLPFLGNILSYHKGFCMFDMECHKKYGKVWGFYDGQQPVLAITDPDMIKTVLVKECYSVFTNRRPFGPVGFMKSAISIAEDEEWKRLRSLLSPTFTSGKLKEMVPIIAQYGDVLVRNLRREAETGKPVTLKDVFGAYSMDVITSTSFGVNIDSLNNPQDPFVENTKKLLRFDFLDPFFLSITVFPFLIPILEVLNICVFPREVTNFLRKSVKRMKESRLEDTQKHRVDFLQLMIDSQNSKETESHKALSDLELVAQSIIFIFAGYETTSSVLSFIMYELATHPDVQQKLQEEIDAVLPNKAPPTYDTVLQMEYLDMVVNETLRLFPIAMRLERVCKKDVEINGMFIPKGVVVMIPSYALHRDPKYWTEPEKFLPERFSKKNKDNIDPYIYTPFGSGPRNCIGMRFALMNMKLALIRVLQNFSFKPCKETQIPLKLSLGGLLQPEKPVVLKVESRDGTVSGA

[1] = Hepatocytes metabolic stability; format: in vitro ADME; settings: human
Method in brief: (§1)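 Test compound was incubated with liver microsomes or hepatocytes of each species, and parent depletion was quantified by LC-MS/MS. From this, in vitro half-life and intrinsic clearance were derived, along with predicted metabolic clearance and hepatic extraction ratio.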

HepG2 = assay: Cytotoxicity assay; format: cell-based, human
CYP3A4 / 1A2 / 2B6 = CYP3A4 / 1A2 / 2B6 hepatocyte induction assay; format: in vitro ADME
[2] = system: Salmonella typhimurium strains TA98 and TA100; assay: Mini-Ames
Method in brief: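 Histidine-auxotrophic S. typhimurium TA98 and TA100 were exposed to test compound with and without rat liver S9.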

CYP2C9 = CYP2C9 (Homo sapiens, UniProt P11712); assay: CYP450 reversible inhibition; format: in vitro ADME
Chain of CYP2C9 (P11712 whole entry): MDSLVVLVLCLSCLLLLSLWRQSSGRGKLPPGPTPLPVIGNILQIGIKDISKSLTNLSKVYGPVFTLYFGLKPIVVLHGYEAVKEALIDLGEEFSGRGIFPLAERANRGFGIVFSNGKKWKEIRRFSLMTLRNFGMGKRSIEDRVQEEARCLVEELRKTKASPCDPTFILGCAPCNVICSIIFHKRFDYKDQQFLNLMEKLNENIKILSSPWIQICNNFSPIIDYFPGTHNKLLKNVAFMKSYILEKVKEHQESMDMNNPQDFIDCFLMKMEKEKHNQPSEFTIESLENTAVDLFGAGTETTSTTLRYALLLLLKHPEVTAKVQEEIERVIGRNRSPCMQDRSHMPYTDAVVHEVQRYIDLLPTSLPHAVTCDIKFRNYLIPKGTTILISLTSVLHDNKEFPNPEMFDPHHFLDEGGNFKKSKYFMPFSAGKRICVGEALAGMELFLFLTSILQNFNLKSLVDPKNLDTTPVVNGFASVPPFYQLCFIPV

Plasma stability [3] = format: in vitro ADME; settings: mouse
Method in brief: (§2)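 Test compound was added to plasma and incubated at 37 °C in a shaking water bath, with samples taken at sequential timepoints. Samples were quenched with ice-cold acetonitrile and analysed by LC-MS/MS, and half-life was calculated from the depletion rate.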

Plasma stability [4] = format: in vitro ADME; settings: human
Method in brief: as §2

C. parvum = assay: Mouse efficacy study; format: in vivo, C57BL/6 IFN-γ-knockout mice; settings: for log reduction in oocyst shedding / log reduction in faecal oocyst shedding: IFN-γ KO mouse, 5 days; for log reduction in faecal oocyst shedding: 10 mg kg^−1 oral
Plasma protein binding [5] = format: in vitro ADME; settings: human
[6] = Stability in intestinal S9 fraction; format: in vitro ADME; settings: mouse
Method in brief: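 Test compound added to intestinal S9 fraction of each species to start the reaction. Incubated in a shaking water bath at 37 °C, with samples taken at sequential timepoints. Samples quenched with ice-cold acetonitrile and analysed by LC-MS/MS. Half-life calculated from the rate of parent compound depletion.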

[7] = Liver microsomes metabolic stability; format: in vitro ADME; settings: rat
Method in brief: as §1

[8] = Hepatocytes metabolic stability; format: in vitro ADME; settings: mouse; for half-life / hepatocyte CLint: hepatocytes
Method in brief: as §1

Plasma protein binding [9] = format: in vitro ADME; settings: dog
hERG = hERG (Homo sapiens, UniProt Q12809); assay: hERG binding assay
Chain of hERG (Q12809 whole entry): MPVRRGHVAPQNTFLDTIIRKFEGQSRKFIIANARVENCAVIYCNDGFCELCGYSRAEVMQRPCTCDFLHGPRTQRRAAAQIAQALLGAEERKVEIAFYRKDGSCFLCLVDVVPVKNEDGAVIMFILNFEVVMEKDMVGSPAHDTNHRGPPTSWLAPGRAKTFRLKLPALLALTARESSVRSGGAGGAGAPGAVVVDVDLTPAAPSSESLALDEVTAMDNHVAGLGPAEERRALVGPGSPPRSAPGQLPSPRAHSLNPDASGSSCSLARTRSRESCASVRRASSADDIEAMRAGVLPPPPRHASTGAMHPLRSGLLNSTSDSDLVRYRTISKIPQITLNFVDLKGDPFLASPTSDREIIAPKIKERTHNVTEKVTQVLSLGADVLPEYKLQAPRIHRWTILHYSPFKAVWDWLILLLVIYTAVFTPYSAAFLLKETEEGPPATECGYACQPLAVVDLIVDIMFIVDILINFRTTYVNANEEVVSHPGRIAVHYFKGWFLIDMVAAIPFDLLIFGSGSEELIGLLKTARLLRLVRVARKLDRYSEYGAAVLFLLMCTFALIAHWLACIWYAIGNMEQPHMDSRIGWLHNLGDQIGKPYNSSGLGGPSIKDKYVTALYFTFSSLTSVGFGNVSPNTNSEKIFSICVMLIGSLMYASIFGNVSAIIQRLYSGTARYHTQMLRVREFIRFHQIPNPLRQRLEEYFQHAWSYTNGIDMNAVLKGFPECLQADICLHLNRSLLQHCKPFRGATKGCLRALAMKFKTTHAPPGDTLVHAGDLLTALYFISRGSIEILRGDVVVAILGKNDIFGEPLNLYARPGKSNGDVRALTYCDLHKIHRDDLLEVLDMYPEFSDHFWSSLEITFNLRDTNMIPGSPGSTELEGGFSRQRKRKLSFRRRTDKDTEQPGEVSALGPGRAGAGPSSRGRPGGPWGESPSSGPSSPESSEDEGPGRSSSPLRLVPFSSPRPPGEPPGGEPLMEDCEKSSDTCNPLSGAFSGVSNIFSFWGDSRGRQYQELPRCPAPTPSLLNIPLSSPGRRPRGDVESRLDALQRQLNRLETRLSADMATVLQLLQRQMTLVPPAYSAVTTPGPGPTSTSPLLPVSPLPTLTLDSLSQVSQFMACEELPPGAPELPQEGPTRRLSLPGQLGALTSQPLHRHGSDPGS
Method in brief: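 Binding was measured in hERG-expressing HEK293 cells. Concentration-response curves were typically 6-point, spanning 0.37 to 30.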

HsPI(4)K = HsPI(4)K (Homo sapiens, UniProt Q9UBF8); assay: PI; format: biochemical; settings: for IC50: HsPI(4)K IC50, 3 μM ATP
Chain of HsPI(4)K (Q9UBF8 523-816 limits assumed): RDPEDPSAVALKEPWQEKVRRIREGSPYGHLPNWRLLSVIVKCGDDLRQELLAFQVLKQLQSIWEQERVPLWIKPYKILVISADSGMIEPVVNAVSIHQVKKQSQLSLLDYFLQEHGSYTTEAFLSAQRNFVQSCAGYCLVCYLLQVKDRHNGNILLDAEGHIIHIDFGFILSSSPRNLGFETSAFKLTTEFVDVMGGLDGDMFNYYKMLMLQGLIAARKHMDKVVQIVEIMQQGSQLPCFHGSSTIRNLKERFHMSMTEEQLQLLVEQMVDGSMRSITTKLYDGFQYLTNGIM

CYP2D6 = CYP2D6 (Homo sapiens, UniProt P10635); assay: CYP450 reversible inhibition; format: in vitro ADME
Chain of CYP2D6 (P10635 whole entry): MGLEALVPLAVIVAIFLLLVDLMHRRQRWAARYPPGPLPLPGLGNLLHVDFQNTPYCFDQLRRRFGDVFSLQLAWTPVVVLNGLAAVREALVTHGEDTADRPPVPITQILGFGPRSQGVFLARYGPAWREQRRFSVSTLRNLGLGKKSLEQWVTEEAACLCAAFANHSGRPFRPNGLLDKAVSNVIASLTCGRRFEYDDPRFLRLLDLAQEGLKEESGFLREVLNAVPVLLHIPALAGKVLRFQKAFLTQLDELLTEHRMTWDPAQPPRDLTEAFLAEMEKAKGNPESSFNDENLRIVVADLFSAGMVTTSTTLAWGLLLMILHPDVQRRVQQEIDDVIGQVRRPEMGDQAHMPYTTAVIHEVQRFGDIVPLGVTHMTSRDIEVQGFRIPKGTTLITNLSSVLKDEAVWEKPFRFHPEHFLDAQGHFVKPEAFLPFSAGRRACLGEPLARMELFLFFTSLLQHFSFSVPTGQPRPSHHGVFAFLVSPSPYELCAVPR

[10] = Liver microsomes metabolic stability; format: in vitro ADME; settings: human
Method in brief: as §1

Plasma stability [11] = format: in vitro ADME; settings: rat
Method in brief: as §2

[12] = Liver microsomes metabolic stability; format: in vitro ADME; settings: dog
Method in brief: as §1

CNC(=O)c1ccc(-c2cnn3ccc(C(=O)N(C)c4ccc(Cl)c(C(=O)OC)c4)cc23)cc1 [EDI048, methyl 2-chloro-5-(N-methyl-3-(4-(methylcarbamoyl)phenyl)pyrazolo[1,5-a]pyridine-5-carboxamido)benzoate]
loss of potency against CpPI(4)K::Y705A:Y907A mutant compared with wild-type (CpPI(4)K::Y705A:Y907A): 35–200 ×
EC50 (C. hominis; Cryptosporidium hominis): 0.05 ± 0.001 µM
IC50 (CYP3A4): 10.5 µM
half-life ([1]; hepatocytes): < 3 min
hepatocyte CLint ([1]; hepatocytes): > 231 µL/min/1e6 cells
SI (selectivity index) HepG2 CC50 / C. parvum EC50 ratio (HepG2): > 100
selectivity ratio at 96 h (HepG2; human, HepG2 cells (ATCC CRL-10741)): > 500
CC50 (HepG2; read-out: HepG2 CC50, 96 h): 28.1 µM
CYP3A4 / 1A2 / 2B6 hepatocyte induction assay (CYP3A4 / 1A2 / 2B6): Non-inducer
Mini-AMES [2]: Negative
IC50 (CYP2C9): 2.51 µM
half-life (Plasma stability [3]; Plasma T1/2, mouse plasma): 15.3 min
half-life (Plasma stability [3]; Plasma T1/2, rodent plasma): 12 to 15 min
Plasma T1/2 (Plasma stability [4]): > 120 min
half-life (Plasma stability [4]; Plasma T1/2, human plasma): > 240 min
log reduction in oocyst shedding (C. parvum; 1 mg kg^−1 oral once daily): 0.3 log
log reduction in oocyst shedding (C. parvum; 3 mg kg^−1 oral once daily): 1.1 log
log reduction in faecal oocyst shedding (C. parvum): > 3 log and 3.1 log
fraction unbound (Plasma protein binding [5]; plasma): 0.045
half-life [6]: 45 min
Microsomal ER [7]: 96%
microsomal CLint ([7]; liver microsomes): > 700 µL/min/mg
Hepatocytes ER [8]: 93%
half-life [8]: 2.8 min
hepatocyte CLint [8]: > 250 µL/min/1e6 cells
fraction unbound (Plasma protein binding [9]; plasma): 0.061
IC50 (hERG): > 30 µM
selectivity for Cryptosporidium PI(4)K over HsPI(4)K (HsPI(4)K): > 300 fold and 300 fold
IC50 (HsPI(4)K): 1.03 ± 0.47 µM
IC50 (CYP2D6): > 25 µM
Microsomal ER [10]: 92%
microsomal CLint ([10]; liver microsomes): 222 µL/min/mg
half-life (Plasma stability [11]): 11.6 min
Microsomal ER [12]: 94%
microsomal CLint ([12]; liver microsomes): 271 µL/min/mg

CN(C(=O)c1ccn2ncc(-c3ccc(C(N)=O)cc3)c2c1)c1ccc(C#N)cn1 [KDU731, 3–(4-carbamoylphenyl)-N-(5-cyanopyridin-2-yl)-N-methylpyrazolo [1,5-a]pyridine-5-carboxamide, reference compound]
loss of potency against CpPI(4)K::Y705A:Y907A mutant compared with wild-type (CpPI(4)K::Y705A:Y907A): 35–200 ×
EC50 (C. hominis; C. hominis): 0.13 µM
IC50 (CYP3A4): > 50 µM
Hepatocytes ER [1]: 60%
Hepatocytes clearance [1]: 12 μl/min/million cells
half-life ([1]; hepatocytes): 57.9 min
SI (selectivity index) HepG2 CC50 / C. parvum EC50 ratio (HepG2): > 100
CYP3A4 / 1A2 / 2B6 hepatocyte induction assay (CYP3A4 / 1A2 / 2B6): Non-inducer
Mini-AMES [2]: Negative
IC50 (CYP2C9): > 4.8 µM
half-life (Plasma stability [3]): 85.2 min
half-life (Plasma stability [4]): > 120 min
log reduction in faecal oocyst shedding (C. parvum): ~ 3 log
effect of intravenous injection on parasite load (C. parvum; i.v. 1 mg kg^−1, exposure similar to oral): negligible effects on the parasite load
% Plasma protein binding (Plasma protein binding [5]): 79.1%
half-life [6]: > 240 min
Microsomal ER [7]: 47%
microsomal CLint [7]: 29 µL/min/mg
Hepatocytes ER [8]: 18%
half-life [8]: > 175 min
hepatocyte CLint [8]: < 4 µL/min/1e6 cells
% Plasma protein binding (Plasma protein binding [9]): 70.8%
IC50 (hERG): > 30 µM
IC50 (HsPI(4)K): 1.93 ± 1.08 µM
IC50 (CYP2D6): > 50 µM
Microsomal ER [10]: 39%
microsomal CLint [10]: 13 µL/min/mg
half-life (Plasma stability [11]): > 120 min
Microsomal ER [12]: 67%
microsomal CLint [12]: 36 µL/min/mg
